Results from ChEMBL document CHEMBL3352418 (Bioorg Med Chem, 2014).

Key:
[1] = Tmax in dog at 1.09 mg/kg, iv and 10.9 mg/kg, po; assay type: ADME, organism-based, Canis lupus familiaris; settings: in vivo
Procedure, shortened: (§1)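 Male animals (n = 3) dosed at 1.09 mg/kg iv and 10.9 mg/kg p.o.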

[2] = Oral bioavailability in dog at 10.9 mg/kg; assay type: ADME, organism-based, Canis lupus familiaris; settings: in vivo; procedure, shortened: as §1
[3] = AUC in dog at 1.09 mg/kg, iv and 10.9 mg/kg, po; assay type: ADME, organism-based, Canis lupus familiaris; settings: plasma; procedure, shortened: as §1
[4] = AUC in monkey at 20 mg/kg, po; assay type: ADME, organism-based, Macaca mulatta; parameters: dose 20 mg/kg, route oral; settings: rhesus monkey, plasma
Procedure, shortened: (§2)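 Oral dose of 20 mg/kg given to both sexes: males (n = 2) and females (n = 2).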

[5] = Cmax in guinea pig at 10.9 mg/kg, po; assay type: ADME, organism-based, Cavia porcellus; parameters: dose 10.9 mg/kg, route oral; settings: in vivo
Procedure, shortened: (§3)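 Single oral dose of 10.9 mg/kg to male animals, n = 3.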

[6] = Cmax in monkey at 20 mg/kg, po; assay type: ADME, organism-based, Macaca mulatta; parameters: dose 20 mg/kg, route oral; settings: rhesus monkey, in vivo; procedure, shortened: as §2
[7] = Total body clearance in dog at 1.09 mg/kg, iv and 10.9 mg/kg, po; assay type: ADME, organism-based, Canis lupus familiaris; settings: in vivo; procedure, shortened: as §1
[8] = Tmax in guinea pig at 10.9 mg/kg, po; assay type: ADME, organism-based, Cavia porcellus; parameters: dose 10.9 mg/kg, route oral; settings: in vivo; procedure, shortened: as §3
[9] = Volume of distribution at steady state in dog at 1.09 mg/kg, iv and 10.9 mg/kg, po; assay type: ADME, organism-based, Canis lupus familiaris; settings: in vivo, read-out: Vdss; procedure, shortened: as §1
[10] = Tmax in monkey at 20 mg/kg, po; assay type: ADME, organism-based, Macaca mulatta; parameters: dose 20 mg/kg, route oral; settings: rhesus monkey, in vivo; procedure, shortened: as §2
[11] = AUC in guinea pig at 10.9 mg/kg, po; assay type: ADME, organism-based, Cavia porcellus; parameters: dose 10.9 mg/kg, route oral; settings: plasma; procedure, shortened: as §3
[12] = Cmax in dog at 1.09 mg/kg, iv and 10.9 mg/kg, po; assay type: ADME, organism-based, Canis lupus familiaris; settings: in vivo; procedure, shortened: as §1

Structure (SMILES): COc1cccc(CNC(=O)c2nc3scc(COCc4ccc(C(=O)[O-])cc4)c3c(=O)[n-]2)c1.[Na+].[Na+]
- Tmax [1]: 2 h
- bioavailability [2]: 29%
- AUC [3]: 27100 ng·h/mL
- AUC [4]: 82400 ng·h/mL
- Cmax [5]: 1440 ng/mL
- Cmax [6]: 6610 ng/mL
- clearance [7]: 1.85 mL/min/kg
- Tmax [8]: 0.67 h
- Vd [9]: 0.395 L/kg
- Tmax [10]: 3 h
- AUC [11]: 8360 ng·h/mL
- Cmax [12]: 2440 ng/mL
